Results as given in the M2OR odorant receptor database.

Columns and labels:
Settings in all cases: stereoisomer not certain
UniProt Q8VF52 = biological target: T1, UniProt Q8VF52
T1 sequence (whole entry): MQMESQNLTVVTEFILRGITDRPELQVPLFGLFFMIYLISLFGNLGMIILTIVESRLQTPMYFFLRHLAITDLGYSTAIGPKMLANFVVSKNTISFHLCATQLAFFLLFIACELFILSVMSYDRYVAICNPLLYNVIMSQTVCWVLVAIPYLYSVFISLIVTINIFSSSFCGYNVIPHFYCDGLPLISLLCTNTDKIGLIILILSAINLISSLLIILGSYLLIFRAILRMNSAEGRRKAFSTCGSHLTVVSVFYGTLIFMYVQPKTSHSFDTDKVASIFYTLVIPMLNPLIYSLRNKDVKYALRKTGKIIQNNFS
How it was run: (§1)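 Assay methods differ from source to source, frequently being transient luciferase assays in mammalian cell lines. For each receptor–molecule pair, the label responsive (active) applies when the original authors judged the measured signal statistically different from baseline, and non-responsive (inactive) applies otherwise.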

UniProt Q8VFG6 = biological target: T2, UniProt Q8VFG6
T2 sequence (whole entry): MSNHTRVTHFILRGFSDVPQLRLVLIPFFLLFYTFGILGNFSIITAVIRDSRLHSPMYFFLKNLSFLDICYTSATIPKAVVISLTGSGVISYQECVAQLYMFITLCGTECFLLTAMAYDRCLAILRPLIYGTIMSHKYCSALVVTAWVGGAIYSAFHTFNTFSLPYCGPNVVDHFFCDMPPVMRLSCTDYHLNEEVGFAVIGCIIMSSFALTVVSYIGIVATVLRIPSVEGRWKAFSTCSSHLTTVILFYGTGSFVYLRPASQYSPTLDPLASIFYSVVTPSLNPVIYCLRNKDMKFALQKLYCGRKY
How it was run: as §1

UniProt Q8VFZ6 = biological target: T3, UniProt Q8VFZ6
T3 sequence (whole entry): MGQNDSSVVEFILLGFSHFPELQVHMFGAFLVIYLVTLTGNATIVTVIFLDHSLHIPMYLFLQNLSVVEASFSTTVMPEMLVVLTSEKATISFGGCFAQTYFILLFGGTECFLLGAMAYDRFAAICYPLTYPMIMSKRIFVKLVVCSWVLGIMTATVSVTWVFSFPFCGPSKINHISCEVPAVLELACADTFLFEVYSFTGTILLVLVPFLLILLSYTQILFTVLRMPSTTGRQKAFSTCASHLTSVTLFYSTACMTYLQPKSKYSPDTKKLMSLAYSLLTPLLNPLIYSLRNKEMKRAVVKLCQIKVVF
How it was run: as §1

UniProt Q8VG01 = biological target: T4, UniProt Q8VG01
T4 sequence (whole entry): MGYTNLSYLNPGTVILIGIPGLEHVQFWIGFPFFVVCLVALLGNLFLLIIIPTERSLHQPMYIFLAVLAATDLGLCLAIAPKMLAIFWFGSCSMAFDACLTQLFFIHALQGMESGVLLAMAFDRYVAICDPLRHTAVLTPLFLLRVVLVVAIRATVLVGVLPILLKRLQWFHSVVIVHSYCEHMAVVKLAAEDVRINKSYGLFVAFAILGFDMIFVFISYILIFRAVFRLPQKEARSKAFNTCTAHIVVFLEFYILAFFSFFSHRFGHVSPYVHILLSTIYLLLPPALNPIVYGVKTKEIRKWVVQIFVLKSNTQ
How it was run: as §1

UniProt Q8VG22 = biological target: T5, UniProt Q8VG22
T5 sequence (whole entry): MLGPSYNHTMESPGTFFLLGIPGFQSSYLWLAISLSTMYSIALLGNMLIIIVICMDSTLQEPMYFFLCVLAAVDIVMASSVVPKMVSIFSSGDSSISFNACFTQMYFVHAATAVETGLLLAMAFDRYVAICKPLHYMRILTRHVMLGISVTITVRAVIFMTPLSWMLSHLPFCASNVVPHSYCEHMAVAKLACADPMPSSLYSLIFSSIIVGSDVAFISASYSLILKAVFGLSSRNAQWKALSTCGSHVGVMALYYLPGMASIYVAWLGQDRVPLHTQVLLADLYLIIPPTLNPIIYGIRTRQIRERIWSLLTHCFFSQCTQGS
How it was run: as §1

UniProt Q8VG49 = biological target: T6, UniProt Q8VG49
T6 sequence (whole entry): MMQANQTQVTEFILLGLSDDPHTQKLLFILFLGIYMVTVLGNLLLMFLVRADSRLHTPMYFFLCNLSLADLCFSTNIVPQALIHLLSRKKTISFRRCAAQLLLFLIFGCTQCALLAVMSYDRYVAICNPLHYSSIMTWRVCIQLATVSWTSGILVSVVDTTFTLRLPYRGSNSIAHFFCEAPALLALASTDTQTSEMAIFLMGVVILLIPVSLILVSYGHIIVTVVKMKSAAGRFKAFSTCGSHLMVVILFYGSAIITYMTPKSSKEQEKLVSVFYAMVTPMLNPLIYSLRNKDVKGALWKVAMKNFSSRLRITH
How it was run: as §1

UniProt Q8VG77 = biological target: T7, UniProt Q8VG77
T7 sequence (whole entry): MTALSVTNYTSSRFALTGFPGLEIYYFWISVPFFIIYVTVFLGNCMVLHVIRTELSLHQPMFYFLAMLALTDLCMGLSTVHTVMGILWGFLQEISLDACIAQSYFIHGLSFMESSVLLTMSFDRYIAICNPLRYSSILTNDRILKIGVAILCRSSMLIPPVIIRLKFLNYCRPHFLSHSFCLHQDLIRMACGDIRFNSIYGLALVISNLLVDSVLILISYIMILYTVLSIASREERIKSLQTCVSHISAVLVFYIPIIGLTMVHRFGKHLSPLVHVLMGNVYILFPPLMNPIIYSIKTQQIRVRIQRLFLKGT
How it was run: as §1

UniProt Q8VG96 = biological target: T8, UniProt Q8VG96
T8 sequence (whole entry): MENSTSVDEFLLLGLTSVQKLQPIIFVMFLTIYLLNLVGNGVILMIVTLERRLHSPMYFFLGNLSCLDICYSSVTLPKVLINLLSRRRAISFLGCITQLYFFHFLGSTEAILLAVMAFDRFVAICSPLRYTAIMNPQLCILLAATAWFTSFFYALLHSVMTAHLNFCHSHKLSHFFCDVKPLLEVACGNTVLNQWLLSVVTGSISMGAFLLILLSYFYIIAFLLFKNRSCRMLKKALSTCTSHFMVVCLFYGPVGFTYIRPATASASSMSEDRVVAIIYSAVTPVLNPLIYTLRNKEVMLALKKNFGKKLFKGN
How it was run: as §1

UniProt Q8VGC6 = biological target: T9, UniProt Q8VGC6
T9 sequence (whole entry): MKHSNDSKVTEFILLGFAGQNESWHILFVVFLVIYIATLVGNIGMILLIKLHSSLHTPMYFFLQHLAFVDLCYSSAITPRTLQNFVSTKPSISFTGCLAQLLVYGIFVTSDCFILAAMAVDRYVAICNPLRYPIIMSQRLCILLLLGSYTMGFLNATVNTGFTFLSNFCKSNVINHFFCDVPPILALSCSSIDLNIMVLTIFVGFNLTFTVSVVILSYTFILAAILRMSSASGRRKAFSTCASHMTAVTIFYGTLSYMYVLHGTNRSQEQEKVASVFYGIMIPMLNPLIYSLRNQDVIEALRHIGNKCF
How it was run: as §1

UniProt Q8VGD7 = biological target: T10, UniProt Q8VGD7
T10 sequence (whole entry): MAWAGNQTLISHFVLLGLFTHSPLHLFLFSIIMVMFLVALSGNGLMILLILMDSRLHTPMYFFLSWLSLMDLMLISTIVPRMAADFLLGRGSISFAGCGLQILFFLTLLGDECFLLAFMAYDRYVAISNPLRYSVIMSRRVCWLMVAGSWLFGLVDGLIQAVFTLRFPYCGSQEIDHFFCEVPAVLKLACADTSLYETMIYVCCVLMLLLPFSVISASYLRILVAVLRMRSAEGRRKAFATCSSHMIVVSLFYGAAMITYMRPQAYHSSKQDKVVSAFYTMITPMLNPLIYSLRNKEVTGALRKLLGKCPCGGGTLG
How it was run: as §1

UniProt Q8VGH1 = biological target: T11, UniProt Q8VGH1
T11 sequence (whole entry): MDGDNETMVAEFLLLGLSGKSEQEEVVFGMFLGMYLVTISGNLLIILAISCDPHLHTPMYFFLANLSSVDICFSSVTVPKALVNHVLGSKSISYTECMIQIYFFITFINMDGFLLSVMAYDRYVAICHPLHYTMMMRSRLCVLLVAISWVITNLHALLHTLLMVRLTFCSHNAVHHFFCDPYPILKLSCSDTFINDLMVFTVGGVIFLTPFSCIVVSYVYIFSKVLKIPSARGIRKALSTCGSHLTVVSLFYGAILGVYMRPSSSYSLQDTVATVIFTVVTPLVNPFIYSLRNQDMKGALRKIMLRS
How it was run: as §1

UniProt Q8VGJ1 = biological target: T12, UniProt Q8VGJ1
T12 sequence (whole entry): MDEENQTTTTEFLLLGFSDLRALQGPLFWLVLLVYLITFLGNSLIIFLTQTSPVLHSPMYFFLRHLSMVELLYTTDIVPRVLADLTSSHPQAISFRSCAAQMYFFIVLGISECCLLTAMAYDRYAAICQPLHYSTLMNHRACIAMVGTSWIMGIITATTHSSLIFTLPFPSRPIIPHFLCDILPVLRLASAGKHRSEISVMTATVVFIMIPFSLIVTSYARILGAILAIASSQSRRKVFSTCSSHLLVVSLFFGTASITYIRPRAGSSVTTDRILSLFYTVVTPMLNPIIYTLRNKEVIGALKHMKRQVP
How it was run: as §1

Measured: odorant receptor agonist call

C=CCc1ccccc1
inactive: all assays above
